In one series the test system is Staphylococcus aureus. Briefly: Antibacterial activity against clinical isolate of Staphylococcus aureus after 24 hrs by twofold microdilution broth method. The class given is functional. A digest of the protocol:
(§1)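 Clinical isolates grown in Mueller-Hinton broth at 37 °C; inoculum diluted in MHB to 10^6 CFU. Compounds from 20,000 µg/ml DMSO stocks, twofold serial dilution across ten wells, with medium-only and organism-only controls. Incubated 24 h in ambient air. MIC taken as the lowest concentration with no visible growth by eye. Three replicates.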
In general terms: In broth dilution the organism is exposed to a series of concentrations in liquid medium.

A further series relates to Escherichia coli. Kind of series: Antibacterial activity against clinical isolate of Escherichia coli after 24 hrs by twofold microdilution broth method. The class given is functional. The gist of the method: as §1
In the next series the test system is Candida albicans. Briefly: Antifungal activity against Candida albicans CMCC (F) 98001 after 24 hrs by twofold microdilution broth method. The class given is functional. The settings on record: CMCC (F) 98001, 24 h. A digest of the protocol: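 Strain CMCC(F) 98001 grown in Sabouraud dextrose broth at 25 °C; inoculum diluted in SDB to 10^6 CFU. Compounds from 20,000 µg/ml DMSO stocks, twofold serial dilution across ten wells, with medium-only and organism-only controls. Incubated 24 h. MIC read by eye as the lowest concentration with no visible growth. Three replicates.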

A short description of series [1]: Cytotoxicity against rat IEC-6 cells assessed as cell survival at 10 uM after 72 hrs by MTT assay relative to control. The class given is cell-based. The settings on record: read-out: Survival. The gist of the method:
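IEC-6 intestinal epithelial cells were exposed to each compound at a fixed 10 µM for 72 h alongside an untreated blank control. Viability was read by MTT reduction and expressed as survival rate (SR). Compounds with SR between 70% and 100% were classed as noncytotoxic or hypocytotoxic.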
For orientation: Tetrazolium dyes change colour on reduction, which living cells bring about.

The subject of a further series is IEC-6. Kind of series: Induction of XBP1 promoter DNA activation in rat IEC-6 cells at 10 uM after 48 hrs by dual luciferase reporter gene assay relative to control. The format is cell-based.
Series [2] can be described thus: Induction of XBP1 promoter DNA activation in rat IEC-6 cells after 48 hrs by dual luciferase reporter gene assay. The format is cell-based. Particulars: IEC-6, 48 h.
For series [3], the system named is Mus musculus. Kind of series: Antiulcerogenic activity in DSS-induced acute ulcerative colitis C57BL/6J mouse model assessed as decrease in body weight at 500 mg/kg, po qd administered for 7 days (reference value: 23.96%). The format is functional. Details: scale not given: the % may be the effect or the level left.
Series [4] has as its system Mus musculus. Briefly: Antiulcerogenic activity in DSS-induced acute ulcerative colitis C57BL/6J mouse model assessed as colon contracture at 500 mg/kg, po qd administered for 7 days (reference value: 41.87%). The format is functional.
Series [5] deals with Mus musculus. Briefly: Inhibition of DSS-induced acute ulcerative colitis C57BL/6J mouse model at 500 mg/kg, po qd administered for 7 days relative to control. The class given is functional. Particulars: 168 h.
In series [6] the test system is Mus musculus. Briefly: Antiulcerogenic activity in DSS-induced acute ulcerative colitis C57BL/6J mouse model assessed as colon macroscopic damage index at 500 mg/kg, po qd administered for 7 days (reference value: 4.13 +/- 0.78). The class given is functional.
Series [7] has as its system Mus musculus. Briefly: Antiulcerogenic activity in DSS-induced acute ulcerative colitis C57BL/6J mouse model assessed as disappearance of inflammatory edema at 500 mg/kg, po qd administered for 7 days by microscopic analysis. The format is functional, organism-based. The gist of the method: (§2)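 Colitis induced by DSS in C57BL/6J mice. Agents given orally each day: test agents at 150 mg/kg as a suspension in 0.5% CMC-Na; sulfasalazine at 500 mg/kg. At study end, colon tissue was H&E stained and examined by light microscopy at ×100 for mucosal structure, epithelial cell arrangement, crypt damage, inflammatory infiltration and ulceration.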

For series [8], the system named is Mus musculus. Briefly: Antiulcerogenic activity in DSS-induced acute ulcerative colitis C57BL/6J mouse model assessed as decrease in body weight at 150 mg/kg, po qd administered for 7 days (reference value: 23.96%). The class given is functional. The arrangement: scale not given: the % may be the effect or the level left.
The test system of series [9] is Mus musculus. Briefly: Antiulcerogenic activity in DSS-induced acute ulcerative colitis C57BL/6J mouse model assessed as colon contracture at 150 mg/kg, po qd administered for 7 days (reference value: 41.87%). The class given is functional.
In series [10] the test system is Mus musculus. Kind of series: Inhibition of DSS-induced acute ulcerative colitis C57BL/6J mouse model at 150 mg/kg, po qd administered for 7 days relative to control. The class given is functional. The settings on record: 168 h.
In series [11] the test system is Mus musculus. Kind of series: Antiulcerogenic activity in DSS-induced acute ulcerative colitis C57BL/6J mouse model assessed as colon macroscopic damage index at 150 mg/kg, po qd administered for 7 days (reference value: 4.13 +/- 0.78). The class given is functional.
Series [12] concerns Mus musculus. Briefly: Antiulcerogenic activity in DSS-induced acute ulcerative colitis C57BL/6J mouse model assessed as regular arrangement of IEC cells at 150 mg/kg, po qd administered for 7 days by microscopic analysis. The format is functional, organism-based. The gist of the method:
as §2

Series [13] has as its system Mus musculus. Kind of series: Antiulcerogenic activity in DSS-induced acute ulcerative colitis C57BL/6J mouse model assessed as recovery of polar arrangement of IEC cells at 150 mg/kg, po qd administered for 7 days by microscopic analysis. The format is functional, organism-based. A digest of the protocol:
as §2

Converted amounts (≈) assume the structure as drawn. The source made the active and inactive calls. The rule behind the calls is not given here. A value given as a limit tells only on which side of the number the result lay.

The term MIC denotes the least concentration at which growth counts as inhibited. A word on the EC50: it is the concentration that produces a half-maximal response. As to `COc1cc2c(cc1OC)-c1c(C(=O)NC3CC3)c3ccc(OC)c(OC)c3c(=O)n1CC2`, the minimal inhibitory concentration (MIC) against Staphylococcus aureus, against Escherichia coli and against Candida albicans was greater than 250 µg/mL throughout. Further, the viability at 72 h, 10 µM in series [1] lay within 70 to 100%. In the series on IEC-6, the fold change (FC) came to 1.36. Also, in series [2], the EC50 came out at 1000 nM.

The inhibition in vivo is the share of the control response that was lost under treatment. For the compound `O=C(O)c1cc(/N=N/c2ccc(S(=O)(=O)Nc3ccccn3)cc2)ccc1O` [SULFASALAZINE], the Activity in the series on Mus musculus [3] is given as 6.01%; in the series on Mus musculus [4], 28.22%. At 500 mg/kg the inhibition in vivo in the series with Mus musculus [5] was 55.2%. The Activity_index in the series with Mus musculus [6] came out at 3.13. The outcome in the series on Mus musculus [7] was Active.

On to `COc1cc2c(cc1OC)-c1c(C=O)c3ccc(OC)c(OC)c3c(=O)n1CC2`, for which the MIC with Staphylococcus aureus, against Escherichia coli and against Candida albicans was greater than 250 µg/mL throughout. Besides, the values for the Activity in the series on Mus musculus [8] and in the series with Mus musculus [9] were 5.92% and 29.24%, respectively. For the same compound, the inhibition in vivo at 150 mg/kg in the series with Mus musculus [10] was found to be 63.2%. Also, the Activity_index in the series with Mus musculus [11] is given as 2.25. The outcome with Mus musculus [12] and in the series on Mus musculus [13] was Active. Also, the viability at 72 h, 10 µM in [1] is 70 to 100%. For the same compound, the fold change (FC) with IEC-6 came to 1.41. In series [2], this compound returned an EC50 of 135 nM.

For `CCCCC(=O)c1c2[n+](cc3c(OC)c(OC)ccc13)CCc1cc(OC)c(OC)cc1-2.[Cl-]`, the MIC against Staphylococcus aureus is 125 µg/mL; in the series with Escherichia coli it was greater than 250 µg/mL; in the series with Candida albicans it was greater than 250 µg/mL. In addition, in series [1], the viability at 72 h, 10 µM is 70 to 100%. This compound also registered a fold change (FC) with IEC-6 of 1.29. The same compound yielded a concentration giving a half-maximal response (EC50) in series [2] of 340 nM.

As for `CCC(=O)c1c2[n+](cc3c(OC)c(OC)ccc13)CCc1cc(OC)c(OC)cc1-2.[Cl-]`, the MIC in the series with Staphylococcus aureus, in the series with Escherichia coli and against Candida albicans was greater than 250 µg/mL throughout. Moreover, the viability at 72 h, 10 µM in series [1] was 70 to 100%. For the same compound, in the series with IEC-6, the fold change (FC) was found to be 1.01. Moreover, the EC50 in [2] was determined as 301 nM.

With `COc1cc2c(cc1OC)-c1c(C(=O)NCc3ccccc3)c3ccc(OC)c(OC)c3c(=O)n1CC2`, the MIC against Staphylococcus aureus, against Escherichia coli and against Candida albicans was greater than 250 µg/mL each time. Further, the viability at 72 h, 10 µM in [1] was 70 to 100%. The fold change (FC) with IEC-6 stood at 1.2. This compound also had an EC50 in series [2] of 834 nM.

For the compound `CCCCCCCCCNCc1c2n(c(=O)c3c(OC)c(OC)ccc13)CCc1cc(OC)c(OC)cc1-2`, the MIC is 15.6 µg/mL (≈ 29.9 µM) against Staphylococcus aureus, greater than 250 µg/mL against Escherichia coli and 62.5 µg/mL (≈ 120 µM) against Candida albicans. Besides, the viability at 72 h, 10 µM in series [1] lay within 70 to 100%.

Regarding `CCCCCC(=O)c1c2[n+](cc3c(OC)c(OC)ccc13)CCc1cc(OC)c(OC)cc1-2.[Cl-]`, the MIC was 62.5 µg/mL in the series with Staphylococcus aureus, 250 µg/mL against Escherichia coli and greater than 250 µg/mL with Candida albicans. In addition, the viability at 72 h, 10 µM in series [1] fell in the range of 70 to 100%.

For the compound `CCCCCNC(=O)c1c2n(c(=O)c3c(OC)c(OC)ccc13)CCc1cc(OC)c(OC)cc1-2`, the MIC in the series with Staphylococcus aureus, in the series with Escherichia coli and against Candida albicans was greater than 250 µg/mL throughout. Further, the viability at 72 h, 10 µM in [1] is 70 to 100%. For the same compound, the fold change (FC) in the series with IEC-6 turned out to be 1.21. The compound further showed an EC50 in series [2] of 1000 nM.

In the case of `COc1cc2c(cc1OC)-c1c(C(C)=O)c3ccc(OC)c(OC)c3c[n+]1CC2.[Cl-]`, the MIC against Staphylococcus aureus, in the series with Escherichia coli and with Candida albicans was greater than 250 µg/mL throughout. The viability at 72 h, 10 µM in series [1] lay in the range of 70 to 100%.

Regarding `CCCCCCNCc1c2n(c(=O)c3c(OC)c(OC)ccc13)CCc1cc(OC)c(OC)cc1-2`, the MIC was 250 µg/mL (≈ 520 µM) against Staphylococcus aureus, greater than 250 µg/mL against Escherichia coli and greater than 250 µg/mL in the series with Candida albicans. Besides, the viability at 72 h, 10 µM in [1] lay in the range of 70 to 100%.

On to `CCCNC(=O)c1c2n(c(=O)c3c(OC)c(OC)ccc13)CCc1cc(OC)c(OC)cc1-2`, for which the MIC in the series on Staphylococcus aureus, in the series with Escherichia coli and against Candida albicans was greater than 250 µg/mL in each case. For the same compound, the viability at 72 h, 10 µM in [1] is 70 to 100%.

For the compound `CCCCNCc1c2n(c(=O)c3c(OC)c(OC)ccc13)CCc1cc(OC)c(OC)cc1-2`, the MIC against Staphylococcus aureus, against Escherichia coli and against Candida albicans was greater than 250 µg/mL throughout. In addition, the viability at 72 h, 10 µM in series [1] fell in the range of 70 to 100%.

As for `CCOC(=O)Cc1c2[n+](cc3c(OC)c(OC)ccc13)CCc1cc(OC)c(OC)cc1-2.[Cl-]`, the minimum inhibitory concentration (MIC) was 250 µg/mL in the series with Staphylococcus aureus, greater than 250 µg/mL in the series on Escherichia coli and greater than 250 µg/mL in the series with Candida albicans. Further, in [1], the viability at 72 h, 10 µM is 70 to 100%.

For the compound `CCCC(=O)c1c2[n+](cc3c(OC)c(OC)ccc13)CCc1cc(OC)c(OC)cc1-2.[Cl-]`, the results for the MIC with Staphylococcus aureus, with Escherichia coli and against Candida albicans were 250 µg/mL, greater than 250 µg/mL and greater than 250 µg/mL, respectively. Further, the viability at 72 h, 10 µM in series [1] was in the range of 70 to 100%. This compound yielded a fold change (FC) in the series on IEC-6 of 1.59. In [2], this compound showed an EC50 of 338 nM.
